In ChEMBL document CHEMBL1177728, “Discovery and optimization of boronic acid based inhibitors of autotaxin” (J Med Chem, 2010):

Legend:
Autotaxin [1] = target: T1, Autotaxin (Homo sapiens, UniProt Q13822); assay: Inhibition of 6x-histidine-tagged human recombinant ATX expressed in HEK293 cells assessed as lysophosphatidulcholine release at 5 uM; type: cell-based
Outline: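 LPC (18:1) choline release: ATX (~40 nM) secreted by transfected HEK293 cells into serum-free medium, TALON-purified, in 50 mM Tris-HCl pH 7.4 with 0.01% Triton X-100. Substrate added as 80 μM LPC with 10 mM MgCl2 and CaCl2, 3 h at 37 C. Choline read at 405 nm by choline oxidase/HRP/ABTS with compound-absorbance correction. IC50 over 10 concentrations (0.01–30 μM); inhibition at 5 μM final.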

Autotaxin [2] = target: T1, Autotaxin; assay: Inhibition of 6x-histidine-tagged human recombinant ATX expressed in HEK293 cells assessed as lysophosphatidulcholine release; type: cell-based
Outline: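 LPC (18:1) choline release: ATX (~40 nM) secreted by transfected HEK293 cells into serum-free medium, TALON-purified, in 50 mM Tris-HCl pH 7.4 with 0.01% Triton X-100. Substrate added as 80 μM LPC with 10 mM MgCl2 and CaCl2, 3 h at 37 C.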

Autotaxin [3] = target: T1, Autotaxin; assay: Inhibition of 6x-histidine-tagged human recombinant ATX expressed in HEK293 cells assessed as residual enzyme activity by lysophosphatidulcholine release assay; type: cell-based
Outline: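 Residual activity in the LPC (18:1) choline release assay with purified His-tagged ATX (~40 nM), pH 7.4 Tris with 0.01% Triton X-100, 3 h at 37 C. Inhibitor titrated at 10 concentrations, 0.01–30 μM. Choline detected at 405 nm via choline oxidase/HRP/ABTS.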

Autotaxin [4] = target: T1, Autotaxin; assay: Inhibition of 6x-histidine-tagged human recombinant ATX expressed in HEK293 cells using bisP-nitrophenyl phosphate as a substrate; type: cell-based
Autotaxin [5] = target: T1, Autotaxin; assay: Inhibition of 6x-histidine-tagged human recombinant ATX expressed in HEK293 cells assessed as residual activity using bisP-nitrophenyl phosphate as a substrate; values are per cent of control

inhibition (Autotaxin [1]) [%] | SMILES | further results
19 | C=CCN1C(=O)S/C(=C\c2ccc(OCc3ccc(C(=O)O)cc3)c(OC)c2)C1=O | 
17 | COc1cc(/C=C2\SC(=O)N(Cc3cccnc3)C2=O)ccc1OCc1ccc(C(=O)O)cc1 | 
100 | O=C1S/C(=C\c2cccc(OCc3ccc(B(O)O)cc3)c2)C(=O)N1Cc1ccc(F)cc1 | IC50 (Autotaxin [2]): 29.6 nM
31 | COc1cc(/C=C2\SC(=O)N(Cc3ccc(C(=O)O)cc3[N+](=O)[O-])C2=O)ccc1OCc1ccc(C(=O)O)cc1 | 
49 | COc1cc(/C=C2\SC(=O)N(Cc3ccc(C(=O)O)cc3)C2=O)ccc1OCc1ccc(C(=O)O)cc1 | 
12 | COc1cc(/C=C2\SC(=O)N(Cc3ccc(OC(F)(F)F)cc3)C2=O)ccc1OCc1ccc(C(=O)O)cc1 | 
48 | COc1cc(/C=C2\SC(=O)N(Cc3cccc([N+](=O)[O-])c3)C2=O)ccc1OCc1ccc(C(=O)O)cc1 | 
32 | COc1cc(/C=C2\SC(=O)N(Cc3ccc(C(F)(F)F)cc3)C2=O)ccc1OCc1ccc(C(=O)O)cc1 | 
99 | O=C1S/C(=C\c2ccc(OCc3cccc(B(O)O)c3)cc2)C(=O)N1Cc1ccc(F)cc1 | IC50 (Autotaxin [2]): 28.3 nM
 | O=C(O)c1cccc(COc2ccc(/C=C3\SC(=O)N(Cc4ccc(F)cc4)C3=O)cc2)c1 | IC50 (Autotaxin [2]): 1070 nM; Activity (Autotaxin [3]): 7%
13 | COc1cc(/C=C2\SC(=O)N(Cc3ccc(F)cc3C(F)(F)F)C2=O)ccc1OCc1ccc(C(=O)O)cc1 | 
11 | O=C1S/C(=C\c2cccc(OCc3ccccc3B(O)O)c2)C(=O)N1Cc1ccc(F)cc1 | IC50 (Autotaxin [2]): > 5000 nM
36 | O=C1S/C(=C\c2ccc(OCc3ccccc3B(O)O)cc2)C(=O)N1Cc1ccc(F)cc1 | IC50 (Autotaxin [2]): > 5000 nM
35 | COc1cc(/C=C2\SC(=O)N(CC(=O)c3ccc(Cl)cc3)C2=O)ccc1OCc1ccc(C(=O)O)cc1 | 
29 | COc1cc(/C=C2\SC(=O)N(Cc3cccc(Cl)c3)C2=O)ccc1OCc1ccc(C(=O)O)cc1 | 
 | O=C1S/C(=C\c2ccc(OCc3ccccc3)cc2)C(=O)N1Cc1ccc([N+](=O)[O-])cc1 | IC50 (Autotaxin [4]; read-out: IC50): > 100000 nM
 | O=C1S/C(=C\c2ccccc2)C(=O)N1Cc1ccc(F)cc1 | IC50 (Autotaxin [4]; read-out: IC50): > 100000 nM
15 | CCCCCN1C(=O)S/C(=C\c2ccc(OCc3ccc(C(=O)O)cc3)c(OC)c2)C1=O | 
 | O=C1S/C(=C\c2ccc(OCc3ccccc3)cc2)C(=O)N1Cc1ccccc1 | residual activity (Autotaxin [5]): 32%; IC50 (Autotaxin [4]; read-out: IC50): 2690 nM
57 | COc1cc(/C=C2\SC(=O)N(Cc3ccc(Cl)cc3)C2=O)ccc1OCc1ccc(C(=O)O)cc1 | 
 | COc1cc(/C=C2\SC(=O)N(Cc3ccccc3)C2=O)ccc1OCc1ccccc1 | IC50 (Autotaxin [4]; read-out: IC50): 100000 nM
 | O=C1S/C(=C\c2ccccc2)C(=O)N1Cc1ccc([N+](=O)[O-])cc1 | IC50 (Autotaxin [4]; hek293): Not Active
64 | COc1cc(/C=C2\SC(=O)N(Cc3cccc(F)c3)C2=O)ccc1OCc1ccc(C(=O)O)cc1 | 

inhibition (Autotaxin [1]) [%] | SMILES | further results
 | COc1cc(/C=C2\SC(=O)N(Cc3ccc([N+](=O)[O-])cc3)C2=O)ccc1OCc1ccc(C(=O)O)cc1 | IC50 (Autotaxin [2]): > 5000 nM; residual activity (Autotaxin [5]): 33%; Activity (Autotaxin [3]): 56%; IC50 (Autotaxin [4]; read-out: IC50): 442 nM
 | O=C(O)c1ccc(COc2ccc(/C=C3\SC(=O)N(Cc4ccc(F)cc4)C3=O)cc2)cc1 | IC50 (Autotaxin [2]): 1630 nM; Activity (Autotaxin [3]): 40%
99 | O=C1S/C(=C\c2ccc(OCc3ccc(B(O)O)cc3)cc2)C(=O)N1Cc1ccc(F)cc1 | 
11 | COc1ccc(CN2C(=O)S/C(=C\c3ccc(OCc4ccc(C(=O)O)cc4)c(OC)c3)C2=O)cc1 | 
31 | COC(=O)c1ccc(CN2C(=O)S/C(=C\c3ccc(OCc4ccc(C(=O)O)cc4)c(OC)c3)C2=O)cc1 | 
38 | COc1cc(/C=C2/SC(=O)N(Cc3c(Cl)cccc3Cl)C2=O)ccc1OCc1ccc(C(=O)O)cc1 | 
17 | COc1cc(/C=C2\SC(=O)N(Cc3ccccc3C#N)C2=O)ccc1OCc1ccc(C(=O)O)cc1 | 
38 | COc1cc(/C=C2\SC(=O)N(Cc3ccccc3[N+](=O)[O-])C2=O)ccc1OCc1ccc(C(=O)O)cc1 | 
44 | COc1cc(/C=C2\SC(=O)N(Cc3cccc(C#N)c3)C2=O)ccc1OCc1ccc(C(=O)O)cc1 | 
30 | COC(=O)c1cccc(CN2C(=O)S/C(=C\c3ccc(OCc4ccc(C(=O)O)cc4)c(OC)c3)C2=O)c1 | 
26 | COc1cc(/C=C2\SC(=O)N(Cc3cccc(Br)c3)C2=O)ccc1OCc1ccc(C(=O)O)cc1 | 
17 | COc1cc(/C=C2\SC(=O)N(CC(=O)c3ccc([N+](=O)[O-])cc3)C2=O)ccc1OCc1ccc(C(=O)O)cc1 | 
13 | COc1cc(/C=C2\SC(=O)N(Cc3ccncc3)C2=O)ccc1OCc1ccc(C(=O)O)cc1 | 
 | COc1cc(/C=C2\SC(=O)N(Cc3ccc(F)cc3)C2=O)ccc1OCc1cccc(C(=O)O)c1 | IC50 (Autotaxin [2]): 2050 nM; Activity (Autotaxin [3]): 42%
41 | COc1cc(/C=C2\SC(=O)N(Cc3ccccc3F)C2=O)ccc1OCc1ccc(C(=O)O)cc1 | 
 | COc1cc(/C=C2\SC(=O)N(Cc3ccc(F)cc3)C2=O)ccc1OCc1ccccc1 | residual activity (Autotaxin [5]): 12%; IC50 (Autotaxin [4]; read-out: IC50): 5870 nM
23 | COc1cc(/C=C2\SC(=O)N(CC(=O)c3ccc(Br)cc3)C2=O)ccc1OCc1ccc(C(=O)O)cc1 | 
 | O=C1S/C(=C\c2ccccc2)C(=O)N1Cc1ccccc1 | IC50 (Autotaxin [4]; read-out: IC50): > 100000 nM
 | COc1cc(/C=C2\SC(=O)N(Cc3ccccc3)C2=O)ccc1OCc1ccc(C(=O)O)cc1 | IC50 (Autotaxin [2]): 2900 nM; residual activity (Autotaxin [5]): 9%; Activity (Autotaxin [3]): 29%; IC50 (Autotaxin [4]; read-out: IC50): 248 nM
10 | COc1cc(/C=C2/SC(=O)N(Cc3c(F)c(F)c(F)c(F)c3F)C2=O)ccc1OCc1ccc(C(=O)O)cc1 | 
 | COc1cc(/C=C2\SC(=O)N(Cc3ccc([N+](=O)[O-])cc3)C2=O)ccc1OCc1ccccc1 | IC50 (Autotaxin [4]; read-out: IC50): > 100000 nM
 | CC(C)(C)c1ccc(CN2C(=O)S/C(=C\c3ccccc3)C2=O)cc1 | IC50 (Autotaxin [4]; hek293): Not Active
23 | COc1cc(/C=C2\SC(=O)N(Cc3ccc(Br)cc3)C2=O)ccc1OCc1ccc(C(=O)O)cc1 | 

inhibition (Autotaxin [1]) [%] | SMILES | further results
51 | COc1cc(/C=C2\SC(=O)N(Cc3ccc(F)cc3Br)C2=O)ccc1OCc1ccc(C(=O)O)cc1 | 
11 | COc1cc(/C=C2\SC(=O)N(Cc3ccc(C)cc3)C2=O)ccc1OCc1ccc(C(=O)O)cc1 | 
20 | COc1cccc(CN2C(=O)S/C(=C\c3ccc(OCc4ccc(C(=O)O)cc4)c(OC)c3)C2=O)c1 | 
10 | COc1cc(/C=C2\SC(=O)N(Cc3ccccn3)C2=O)ccc1OCc1ccc(C(=O)O)cc1 | 
57 | COc1cc(/C=C2\SC(=O)N(Cc3ccccc3Cl)C2=O)ccc1OCc1ccc(C(=O)O)cc1 | 
 | COC(=O)c1ccc(COc2ccc(/C=C3\SC(=O)N(Cc4ccc(F)cc4)C3=O)cc2OC)cc1 | IC50 (Autotaxin [4]; read-out: IC50): > 100000 nM
72 | COc1cc(/C=C2\SC(=O)N(Cc3ccccc3Br)C2=O)ccc1OCc1ccc(C(=O)O)cc1 | 
 | COc1cc(/C=C2\SC(=O)N(Cc3ccc(C(C)(C)C)cc3)C2=O)ccc1OCc1ccc(C(=O)O)cc1 | IC50 (Autotaxin [2]): 13600 nM; residual activity (Autotaxin [5]): 33%; Activity (Autotaxin [3]): 27%; IC50 (Autotaxin [4]; read-out: IC50): 18200 nM
28 | COc1cc(/C=C2\SC(=O)N(Cc3ccccc3C(F)(F)F)C2=O)ccc1OCc1ccc(C(=O)O)cc1 | 
0 | COc1cc(/C=C2\SC(=O)N(CCN3C(=O)c4ccccc4C3=O)C2=O)ccc1OCc1ccc(C(=O)O)cc1 | 
 | COC(=O)c1ccc(COc2ccc(/C=C3\SC(=O)N(Cc4ccc([N+](=O)[O-])cc4)C3=O)cc2OC)cc1 | residual activity (Autotaxin [5]): 31%; IC50 (Autotaxin [4]; read-out: IC50): 60900 nM
 | COC(=O)c1ccc(COc2ccc(/C=C3\SC(=O)N(Cc4ccccc4)C3=O)cc2OC)cc1 | residual activity (Autotaxin [5]): 24%; IC50 (Autotaxin [4]; read-out: IC50): 2690 nM
13 | COc1cc(/C=C2\SC(=O)N(Cc3cccc4ccccc34)C2=O)ccc1OCc1ccc(C(=O)O)cc1 | 
 | COC(=O)c1ccc(COc2ccc(/C=C3\SC(=O)N(Cc4ccc(C(C)(C)C)cc4)C3=O)cc2OC)cc1 | IC50 (Autotaxin [4]; read-out: IC50): > 100000 nM
 | O=C1S/C(=C\c2ccc(OCc3ccccc3)cc2)C(=O)N1Cc1ccc(F)cc1 | residual activity (Autotaxin [5]): 37%; IC50 (Autotaxin [4]; read-out: IC50): 700 nM
5 | COc1cc(/C=C2\SC(=O)N(C(C)c3ccccc3)C2=O)ccc1OCc1ccc(C(=O)O)cc1 (stereo unspecified) | 
4 | COc1cc(/C=C2\SC(=O)N(C(c3ccccc3)c3ccccc3)C2=O)ccc1OCc1ccc(C(=O)O)cc1 | 
21 | COc1cc(/C=C2\SC(=O)N(Cc3ccc(C#N)cc3)C2=O)ccc1OCc1ccc(C(=O)O)cc1 | 
 | CC(C)(C)c1ccc(CN2C(=O)S/C(=C\c3ccc(OCc4ccccc4)cc3)C2=O)cc1 | IC50 (Autotaxin [4]; read-out: IC50): > 100000 nM
 | COc1cc(/C=C2\SC(=O)N(Cc3ccc(C(C)(C)C)cc3)C2=O)ccc1OCc1ccccc1 | IC50 (Autotaxin [4]; hek293): Not Active
100 | O=C1S/C(=C\c2cccc(OCc3cccc(B(O)O)c3)c2)C(=O)N1Cc1ccc(F)cc1 | IC50 (Autotaxin [2]): 11.9 nM
46 | COc1cc(/C=C2\SC(=O)N(Cc3cccc(C(F)(F)F)c3)C2=O)ccc1OCc1ccc(C(=O)O)cc1 | 
42 | COc1cc(/C=C2\SC(=O)N(Cc3ccc(CC(=O)O)cc3)C2=O)ccc1OCc1ccc(C(=O)O)cc1 | 
